Entries after “also recorded” stand apart in the source; their conditions may differ.

Data set [1] concerns HepG2 cells. Kind of data set: Cell death of HepG2 cells stably transfected with CYP3A4-EGFP or empty vector. Type of data set: cell-based, human. The settings on record: 15 μM, 24 h; for cell death of HepG2 cells: influence of cellular CYP3A4 overexpression: CYP3A4-EGFP versus vector. A digest of the protocol: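 HepG2 cells were lipofected with pcDNA3-CYP3A4-EGFP or pcDNA3-EGFP and kept in G418 (0.5 mg/mL) for four weeks; plasmid presence was confirmed by PCR. Cells were seeded at 0.1 × 10^6 per well, adhered overnight, then exposed to 15 μM for 24 h. Propidium iodide (5 μg/mL in PBS) staining was read by flow cytometry without FSC/SSC gating. Specific cell death was calculated against control. Mean ± SEM, three independent experiments.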

The subject of data set [2] is VCR-R CEM cells. Kind of data set: Western blot analysis of VCR-R CEM cell lysates. The settings on record: 5 μM, 24 h. The format is cell-based, human. The procedure, abridged: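 VCR-R CEM cells were seeded at 2 × 10^6 per well 4 h before treatment with DMSO or 5 μM compound for 24 h. Lysates were made in RIPA, separated by SDS-PAGE and transferred to PVDF. Blots were probed for p-Akt (Ser473), total Akt, PARP, Bcl-xL and Mcl-1 (1:1000) and detected by chemiluminescence, with stain-free total protein as loading control.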
Background: Immunoblotting shows a protein as a band on a membrane.

Data set [3] deals with VCR-R CEM cells. Kind of data set: Mitochondrial membrane potential. The settings on record: 24 h. The format is cell-based, human. The procedure, abridged: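 VCR-R CEM cells were seeded at 0.125 × 10^6 per well 4 h before 24 h exposure to 5 μM compound or DMSO. JC-1 (1 μg/mL) was applied for 1 h before harvest, with elacridar (5 μM) present […]. Cells were washed, resuspended in PBS and read by flow cytometry as the red/green fluorescence shift.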

The subject of a further data set is HepaRG™ cells. Kind of data set: Toxicity to differentiated HepaRG cells without transfection. The format is cell-based, human. The settings on record: 24 h, compared with tetrandrine; for cell viability of HepaRG cells: 10 μM; for toxicity to HepaRG cells (cell viability): 20 μM. The procedure, abridged:
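HepaRG cells were differentiated in Williams' E with GlutaMAX and Maintenance/Metabolism supplement, then exposed to compound for 24 h. Viability was read by CellTiter-Blue and normalised to vehicle control. Mean ± SEM, three independent experiments.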

For data set [4], the system named is CYP3A4 overexpressing HepaRG™ cells. The format is cell-based, human. The settings on record: 10 μM, 24 h. The procedure, abridged:
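HepaRG cells were differentiated in Maintenance/Metabolism medium, then lipofected with pcDNA3-CYP3A4-EGFP or pcDNA3-EGFP 16 h before treatment. Exposure was 10 μM for 24 h. Cell death was read by propidium iodide staining (5 μg/mL in PBS) and flow cytometry, with no FSC/SSC gating. Specific cell death was calculated against control. Mean ± SEM, three independent experiments.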

The test system of data set [5] is human umbilical vein endothelial cells (HUVECs). Kind of data set: HUVEC viability. Type of data set: cell-based. The settings on record: 10 μM, 24 h, compared with tetrandrine. The procedure, abridged: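 HUVECs were cultured in ECGM with 10% FCS and antibiotics/antimycotic, for at most six passages. They were seeded at […], adhered overnight, then exposed to 1, 5 or 10 μM for 24 h. Viability was read by CellTiter-Blue, with fluorescence normalised to vehicle. Mean ± SEM, three independent experiments.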

The subject of data set [6] is HepG2 cells. Kind of data set: Western blot analysis of HepG2 cells. The format is cell-based, human. Conditions: 5 μM, 48 h. The procedure, abridged:
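HepG2 cells were seeded at 0.5 × 10^6 per well, adhered overnight, then treated with DMSO or 5 μM compound for 24 or 48 h. Cells were lysed in RIPA, run on SDS-PAGE and transferred to PVDF. Blots were probed with p-Akt (Ser473), total Akt, PARP, Bcl-xL and Mcl-1 antibodies (1:1000) and detected by chemiluminescence, with stain-free total protein as loading control.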

The next data set addresses P-gp (Homo sapiens, UniProt P08183). The data set can be described thus: Calcein-AM retention assay in P-gp overexpressing VCR-R CEM cells. The format is cell-based. The settings on record: 0.1 and 1 μM. A digest of the protocol: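 VCR-R CEM cells were loaded with calcein-AM (200 nM) plus test compound (0.1 or 1 μM) for 30 min at 37 °C. After a wash, they were kept without calcein-AM for a further 60 min at 37 °C, then analysed by flow cytometry. Geometric mean fluorescence intensity was normalised to the calcein-AM-only control.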

For data set [7], the system named is VCR-R CEM cells. Kind of data set: Cell proliferation assay. Conditions: 48 h, relative proliferation at 10 μM and IC50. The format is cell-based, human. A digest of the protocol:
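VCR-R CEM cells (RPMI 1640, 10% FCS) were seeded at 0.02 × 10^6 per well and rested 4 h. Metabolic activity read at that point served as the zero value. Compound exposure was 48 h, with CellTiter-Blue added 2 h before the end and fluorescence read at 590 nm. IC50 was obtained by nonlinear regression; relative proliferation was also taken at 10 μM.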

The subject of data set [8] is VCR-R CEM cells. The data set can be described thus: Apoptosis assay in combination with vincristine. Type of data set: cell-based, human. The settings on record: 1 μM compound with varying doses of VCR, 48 h.
Data set [9] deals with peripheral blood mononuclear cells (PBMCs). The data set can be described thus: PBMC cell death. Conditions: 5 and 10 μM, 48 h, compared with RMS3 and RMS5. The format is cell-based, human. The procedure, abridged: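 PBMCs were isolated from anticoagulated healthy-donor blood on a Ficoll density gradient and kept in RPMI 1640 with 20% FCS and penicillin/streptomycin. Treatment started 4 h after seeding and lasted 48 h. Cells were stained with propidium iodide (5 μg/mL in PBS) and read by flow cytometry, with debris excluded and PI-positive cells counted.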

P-gp, sequence (P08183 whole entry): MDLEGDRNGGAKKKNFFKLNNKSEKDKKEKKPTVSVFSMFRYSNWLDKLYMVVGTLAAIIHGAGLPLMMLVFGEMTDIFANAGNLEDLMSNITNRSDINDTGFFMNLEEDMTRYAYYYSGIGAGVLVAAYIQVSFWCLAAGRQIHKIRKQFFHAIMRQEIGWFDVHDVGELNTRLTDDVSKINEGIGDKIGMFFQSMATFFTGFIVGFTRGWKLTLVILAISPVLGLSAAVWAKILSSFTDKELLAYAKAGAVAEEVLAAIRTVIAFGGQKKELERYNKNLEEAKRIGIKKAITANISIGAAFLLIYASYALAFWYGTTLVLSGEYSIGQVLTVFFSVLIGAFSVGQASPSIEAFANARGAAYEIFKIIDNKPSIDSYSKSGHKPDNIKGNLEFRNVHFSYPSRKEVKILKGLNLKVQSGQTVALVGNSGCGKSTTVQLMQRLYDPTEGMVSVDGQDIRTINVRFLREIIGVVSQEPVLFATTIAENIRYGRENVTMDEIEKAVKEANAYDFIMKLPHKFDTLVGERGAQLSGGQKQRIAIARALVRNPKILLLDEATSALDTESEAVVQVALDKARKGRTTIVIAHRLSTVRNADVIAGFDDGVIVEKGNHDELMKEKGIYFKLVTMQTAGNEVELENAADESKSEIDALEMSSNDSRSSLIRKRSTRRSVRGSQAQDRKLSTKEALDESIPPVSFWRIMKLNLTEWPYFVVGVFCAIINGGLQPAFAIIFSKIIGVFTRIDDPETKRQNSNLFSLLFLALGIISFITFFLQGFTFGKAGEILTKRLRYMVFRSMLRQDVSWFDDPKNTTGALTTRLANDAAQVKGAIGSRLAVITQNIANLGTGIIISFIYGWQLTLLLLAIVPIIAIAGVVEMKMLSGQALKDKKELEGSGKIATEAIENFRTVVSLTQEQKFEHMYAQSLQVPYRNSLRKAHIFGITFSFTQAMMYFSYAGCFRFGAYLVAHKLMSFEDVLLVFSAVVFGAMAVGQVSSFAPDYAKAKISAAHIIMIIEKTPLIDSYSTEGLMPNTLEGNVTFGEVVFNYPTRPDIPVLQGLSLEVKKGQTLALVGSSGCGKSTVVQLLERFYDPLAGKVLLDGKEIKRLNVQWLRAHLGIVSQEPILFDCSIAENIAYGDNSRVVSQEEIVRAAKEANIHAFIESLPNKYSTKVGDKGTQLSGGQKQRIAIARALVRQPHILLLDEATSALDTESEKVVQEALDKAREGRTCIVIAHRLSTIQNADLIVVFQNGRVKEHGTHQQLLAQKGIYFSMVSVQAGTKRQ

As for `COc1cc2c3cc1Oc1c(OC)c(OC)cc4c1C(Cc1cccc(c1)Oc1ccc(cc1)CC3N(C)CC2)N(C)CC4` (racemic) [RMS1, (±)-12-Desmethoxytetrandrine and –isotetrandrine], the “cytotoxicity against HepG2 cells in comparison to tetrandrine” value (from here on “cytotoxicity against HepG2 cells”) with HepG2 cells [1] was “generally increased cytotoxicities”. Besides, the PARP cleavage entry with VCR-R CEM cells [2] is recorded as “detected”. The “mitochondrial membrane potential ΔΨm (JC-1 shift towards green fluorescence)” value with VCR-R CEM cells [3] is given as “no such an effect”.

As for `COc1cc2c3cc1Oc1c(OC)c(OC)cc4c1C(Cc1cccc(c1)Oc1ccc(cc1)CC3N(C)CC2)N(C)CC4` (racemic) [RMS2, (±)-12-Desmethoxytetrandrine and –isotetrandrine], in the data set with HepaRG™ cells, the “cell viability of HepaRG cells” value is given as “strongly decreased cell viability” and the “toxicity to HepaRG cells (cell viability)” value (shortened to “toxicity to HepaRG cells”) is reported as “significantly more toxic to HepaRG™ cells than tetrandrine”. For the same molecule, the “cell death of CYP3A4 overexpressing HepaRG cells versus empty vector” value in data set [4] is listed as “strongest effect on cell viability”. In addition, the “cytotoxicity against HepG2 cells” value in the data set on HepG2 cells [1] is “generally increased cytotoxicities”.

On to `COc1cc2c3cc1Oc1c(OC)c(OC)cc4c1C(Cc1ccc(OC(F)(F)F)c(c1)Oc1ccc(cc1)CC3N(C)CC2)N(C)CC4` (racemic) [RMS3, (±)-12-Desmethoxy-12-trifluoromethoxytetrandrine and –isotetrandrine], for which, in the data set on HepG2 cells [1], the “cytotoxicity against HepG2 cells” value is reported as “generally increased cytotoxicities; also recorded: strongly increased cytotoxicites”. The PARP cleavage entry in the data set on VCR-R CEM cells [2] is on record as “detected”. Further, the “viability of HUVECs” value in [5] is “slightly stronger effect on the viability of HUVECs than tetrandrine”.

On to `COc1cc2c3cc1Oc1c(OC)c(OC)cc4c1C(Cc1ccc(OC(F)(F)F)c(c1)Oc1ccc(cc1)CC3N(C)CC2)N(C)CC4` (racemic) [RMS4, (±)-12-Desmethoxy-12-trifluoromethoxytetrandrine and –isotetrandrine], for which, in the data set on HepaRG™ cells, the “cell viability of HepaRG cells” value is given as “slightly” and the “toxicity to HepaRG cells” value is “significantly more toxic to HepaRG™ cells than tetrandrine”. In the data set on HepG2 cells [1], the “cytotoxicity against HepG2 cells” value is reported as “generally increased cytotoxicities”. The PARP cleavage entry in the data set with VCR-R CEM cells [2] is “detected”. Further, the p-Akt levels entry in the data set on HepG2 cells [6] is given as “reduced”.

For the molecule `COc1cc2c3cc1Oc1c(OC)c(OC)cc4c1C(Cc1cc(cs1)Oc1ccc(cc1)CC3N(C)CC2)N(C)CC4` (racemic) [RMS5, (±)-Ring C thiophene analogues of tetrandrine and –isotetrandrine], in the data set with HepG2 cells [1], the “cytotoxicity against HepG2 cells” value is recorded as “generally increased cytotoxicities; also recorded: strongly increased cytotoxicites”. Moreover, in the data set on HepG2 cells [6], the “expression of Bcl-XL and Mcl-1” value is listed as “slightly diminished”; the p-Akt levels result is “reduced”.

Regarding `COc1cc2c3cc1Oc1c(OC)c(OC)cc4c1C(Cc1cc(cs1)Oc1ccc(cc1)CC3N(C)CC2)N(C)CC4` (racemic) [RMS6, (±)-Ring C thiophene analogues of tetrandrine and –isotetrandrine], the “prevention of efflux of calcein-AM (P-gp inhibition)” value at P-gp is listed as “inhibition of P-gp”. Also, in the data set with HepaRG™ cells, the “toxicity to HepaRG cells” value is reported as “significantly less toxic than tetrandrine”. Besides, the “mitochondrial membrane potential ΔΨm (JC-1 shift towards green fluorescence)” value in the data set on VCR-R CEM cells [3] is “no such an effect”. The “inhibition of proliferation of VCR-R CEM cells” value in the data set with VCR-R CEM cells [7] is “nearly inactive; also recorded: no direct effect on proliferation”. In addition, the “sensitization of VCR-R CEM cells to vincristine (apoptosis)” value (“sensitization of VCR-R CEM cells” below) in the data set with VCR-R CEM cells [8] is “successfully sensitized VCR-R CEM cells to VCR”.

Consider `COc1cc2c3cc1Oc1c(OC)c(OC)cc4c1C(Cc1ccc(Cl)c(c1)Oc1ccc(cc1)CC3N(C)CC2)N(C)CC4` (racemic) [RMS7, (±)-12-Desmethoxy-12-chlorotetrandrine and –isotetrandrine], for which the “cytotoxicity against HepG2 cells” value in the data set on HepG2 cells [1] is “generally increased cytotoxicities”. The “mitochondrial membrane potential ΔΨm (JC-1 shift towards green fluorescence)” value in the data set on VCR-R CEM cells [3] is on record as “no such an effect”.

Take `COc1cc2c3cc1Oc1c(OC)c(OC)cc4c1C(Cc1ccc(Cl)c(c1)Oc1ccc(cc1)CC3N(C)CC2)N(C)CC4` (racemic) [RMS8, (±)-12-Desmethoxy-12-chlorotetrandrine and –isotetrandrine]: in the data set on HepaRG™ cells, the “cell viability of HepaRG cells” value is on record as “slightly” and the “toxicity to HepaRG cells” value is given as “significantly more toxic to HepaRG™ cells than tetrandrine”. Moreover, the “cytotoxicity against HepG2 cells” value with HepG2 cells [1] is “generally increased cytotoxicities”. Further, in the data set on VCR-R CEM cells [2], the PARP cleavage result is “detected”. Further, in the data set with VCR-R CEM cells [8], the “sensitization of VCR-R CEM cells” value is given as “most potent analogue as it significantly increased apoptosis at 0.01 μM VCR”.

Turning to `COc1cc2c3cc1Oc1c(OC)c(OC)cc4c1C(CCCCOc1ccc(cc1)CC3N(C)CC2)N(C)CC4` (racemic) [RMS9, (±)-Ring C propylidene analogues of tetrandrine and –isotetrandrine], at P-gp, the “prevention of efflux of calcein-AM (P-gp inhibition)” value was “strongly reduces it”. Moreover, the “toxicity to HepaRG cells” value with HepaRG™ cells was “significantly less toxic than tetrandrine”. Also, in the data set on VCR-R CEM cells [3], the “mitochondrial membrane potential ΔΨm (JC-1 shift towards green fluorescence)” value was “no such an effect”. In addition, in the data set on VCR-R CEM cells [7], the “inhibition of proliferation of VCR-R CEM cells” value was “nearly inactive”. In addition, the “sensitization of VCR-R CEM cells” value in the data set on VCR-R CEM cells [8] was “all but RMS9 and RMS10 were able to sensitize”.

In the case of `COc1cc2c3cc1Oc1c(OC)c(OC)cc4c1[C@@H](Cc1ccc(O)c(c1)Oc1ccc(cc1)C[C@@H]3N(C)CC2)N(C)CC4` [berbamine, reference compound], the “cell death of HepG2 cells: influence of cellular CYP3A4 overexpression” value in the data set on HepG2 cells [1] is “not significantly increased”.

On to `COc1cc2c(cc1OC)[C@@H](Cc1ccc(Oc3cc(C[C@@H]4c5cc(OC)c(OC)cc5CCN4C)ccc3O)cc1)N(C)CC2` [dauricine, reference compound], for which the “cell death of HepG2 cells: influence of cellular CYP3A4 overexpression” value in the data set with HepG2 cells [1] is on record as “not significantly increased”.

As for `COc1ccc2cc1Oc1ccc(cc1)C[C@H]1c3cc(c(OC)cc3CCN1C)Oc1c(OC)c(OC)cc3c1[C@H](C2)N(C)CC3` [tetrandrine, reference compound], the “mitochondrial membrane potential ΔΨm (JC-1 shift towards green fluorescence)” value in the data set on VCR-R CEM cells [3] is recorded as “no such an effect”. Moreover, the “percentage of dead PBMCs” value in data set [9] is recorded as “highest percentage of dead PBMCs”.

These data come from PMC7473156 (European Journal of Medicinal Chemistry, 2020).
